These results are taken from ChEMBL document CHEMBL3785067, “Synthesis and evaluation of 4-hydroxyl aurone derivatives as multifunctional agents for the treatment of Alzheimer's disease” (Bioorg Med Chem, 2016).

Some results are limits rather than exact numbers.

Data set [1] addresses T1, Amyloid-beta precursor protein (Homo sapiens, UniProt P05067). Nature of the data set: Inhibition of Cu2+-induced amyloid beta (1 to 42) (unknown origin) aggregation at 25 uM after 24 hrs by thioflavin-T fluorescence method. The gist of the method:
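Aβ1-42 (25 µM final) mixed with Cu2+ (25 µM final) in HEPES (20 mM, pH 6.60, 150 mM NaCl), with or without compound (25 µM final), and incubated at 37 °C for 24 h. 5 µM ThT in glycine-NaOH pH 8.50 then added and fluorescence read at ex 446/em 490 nm. Percent inhibition calculated from background-subtracted signal. Run in triplicate.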

For data set [2], the target named is T2, Amine oxidase [flavin-containing] A (Homo sapiens, UniProt P21397).
T2 sequence (P21397 whole entry): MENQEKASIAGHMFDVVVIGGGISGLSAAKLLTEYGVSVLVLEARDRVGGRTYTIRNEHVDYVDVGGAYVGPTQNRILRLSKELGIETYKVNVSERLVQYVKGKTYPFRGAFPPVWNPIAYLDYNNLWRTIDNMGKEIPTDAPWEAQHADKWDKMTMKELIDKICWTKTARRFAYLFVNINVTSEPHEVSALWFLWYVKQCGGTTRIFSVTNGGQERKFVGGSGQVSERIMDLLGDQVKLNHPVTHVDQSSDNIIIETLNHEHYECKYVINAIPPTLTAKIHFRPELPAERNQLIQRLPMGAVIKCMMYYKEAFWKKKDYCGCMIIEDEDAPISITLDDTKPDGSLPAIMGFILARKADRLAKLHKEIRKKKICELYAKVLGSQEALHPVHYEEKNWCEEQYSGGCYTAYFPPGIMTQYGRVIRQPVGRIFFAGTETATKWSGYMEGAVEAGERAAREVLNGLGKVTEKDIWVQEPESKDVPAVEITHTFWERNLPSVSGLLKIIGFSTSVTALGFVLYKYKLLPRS
Nature of the data set: Inhibition of human recombinant MAO-A at 10 uM using kynuramine as substrate after 30 mins by fluorescence spectrophotometry. To be noted: 0.5 h. A digest of the protocol:
(§1)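 Recombinant human MAO-A or MAO-B (7.5 µg/mL) in 100 mM potassium phosphate with 20.2 mM KCl, pH 7.40. Kynuramine substrate at 45 µM (MAO-A) or 30 µM (MAO-B); DMSO below 4%. Incubated 37 °C for 30 min, stopped with 2N NaOH. 4-Hydroxyquinoline fluorescence read at ex 310/em 400 nm against a calibration curve. Single-concentration screen at 10 µM, in triplicate.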

Data set [3] addresses T3, Amine oxidase [flavin-containing] B (Homo sapiens, UniProt P27338).
T3 sequence (P27338 whole entry): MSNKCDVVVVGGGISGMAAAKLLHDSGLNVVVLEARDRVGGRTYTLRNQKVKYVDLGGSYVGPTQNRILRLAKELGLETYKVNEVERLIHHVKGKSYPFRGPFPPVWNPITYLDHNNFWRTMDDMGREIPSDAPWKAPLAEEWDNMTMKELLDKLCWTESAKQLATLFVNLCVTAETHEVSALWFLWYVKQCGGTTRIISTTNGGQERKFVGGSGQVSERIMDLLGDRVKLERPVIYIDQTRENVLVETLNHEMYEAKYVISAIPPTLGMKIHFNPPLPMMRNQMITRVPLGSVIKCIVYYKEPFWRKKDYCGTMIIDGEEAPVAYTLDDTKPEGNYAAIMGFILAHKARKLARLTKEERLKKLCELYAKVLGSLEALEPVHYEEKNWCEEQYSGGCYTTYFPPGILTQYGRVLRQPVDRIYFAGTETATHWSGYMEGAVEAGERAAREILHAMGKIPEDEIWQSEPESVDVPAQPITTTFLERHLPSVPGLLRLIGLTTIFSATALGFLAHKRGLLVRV
The data set can be described thus: Inhibition of human recombinant MAO-B at 10 uM using kynuramine as substrate after 30 mins by fluorescence spectrophotometry. The following applies: 0.5 h. The gist of the method:
as §1

Data set [4] can be described thus: Antioxidant activity assessed as AAPH free radical scavenging activity measured as trolox equivalent at 5 uM preincubated for 15 mins followed by AAPH addition measured every min for 90 mins by fluorescence assay. To be noted: 1.5 h. It is filed as physicochemical. The gist of the method:
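ORAC-FL in 75 mM phosphate buffer pH 7.40. Sample plus fluorescein (150 nM final) pre-incubated 15 min at 37 °C, then AAPH added (12 mM final). Fluorescence read every minute for 90 min (ex 485/em 535 nm). Net AUC (blank-subtracted) converted to Trolox equivalents using a Trolox standard curve (1-8 µM). Samples tested at 1-10 µM, in duplicate, with at least three independent assays.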

The target in data set [5] is T1, Amyloid-beta precursor protein. The data set can be described thus: Inhibition of self-induced amyloid beta (1 to 42) (unknown origin) aggregation at 25 uM after 24 hrs by thioflavin-T fluorescence method. The gist of the method:
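HFIP-pretreated Aβ1-42 (25 µM final) incubated with compound (25 µM final) in 50 mM phosphate buffer pH 7.40 at 37 °C for 24 h. ThT (5 µM in 50 mM glycine-NaOH, pH 8.5) then added and fluorescence read at ex 446/em 490 nm. Background-subtracted inhibition = (1−IFi/IFc)×100. Run in triplicate.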

Data set [6] concerns the target T3, Amine oxidase [flavin-containing] B. The data set can be described thus: Inhibition of human recombinant MAO-B using kynuramine as substrate after 30 mins by fluorescence spectrophotometry.
For the next data set, the species on record is Homo sapiens. Nature of the data set: Selectivity ratio of IC50 for human recombinant MAO-A to IC50 for human recombinant MAO-B.
Data set [7] addresses T2, Amine oxidase [flavin-containing] A. The data set can be described thus: Inhibition of human recombinant MAO-A using kynuramine as substrate after 30 mins by fluorescence spectrophotometry.
A short description of data set [8]: Metal chelating activity assessed as compound-zinc complex formation at 37.5 uM after 30 mins by UV-visual spectrometry. It is filed as physicochemical. The following applies: 0.5 h. The gist of the method: (§2)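 UV absorption spectra (200-600 nm) recorded for compound alone or with CuCl2, ZnCl2, AlCl3 or FeSO4 after 30 min incubation at room temperature.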
Data set [9] in a line: Permeability of the compound at 100 ug/ml after 18 hrs by PAMPA-BBB assay.
Data set [10] is described as follows: Metal chelating activity assessed as compound-copper complex formation at 37.5 uM after 30 mins by UV-visual spectrometry. To be noted: 0.5 h. It is filed as physicochemical. A digest of the protocol:
as §2

Data set [11] can be described thus: Metal chelating activity assessed as compound-iron complex formation at 37.5 uM after 30 mins by UV-visual spectrometry. It is filed as physicochemical. To be noted: 0.5 h. The gist of the method:
as §2

A short description of data set [12]: Metal chelating activity assessed as compound-aluminium complex formation at 37.5 uM after 30 mins by UV-visual spectrometry. The following applies: 0.5 h. It is filed as physicochemical. A digest of the protocol:
as §2

The nature of data set [13]: Metal chelating activity assessed as mole fraction of compound required to show 1:1 stoichiometry for Cu2+-compound complex at 37.5 uM after 30 mins by UV-visual spectrometry. It is filed as physicochemical. To be noted: 0.5 h. A digest of the protocol:
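Molar-ratio titration of compound in methanol (37.5 µM final) with CuCl2 (3.75-150 µM final). UV spectra corrected by subtracting CuCl2 and compound at matching concentrations. Absorbance at 498 or 488 nm plotted against mole fraction; stoichiometry taken from the intersection of the fitted lines.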

The target in data set [14] is T1, Amyloid-beta precursor protein. Nature of the data set: Displacement of [125I]-2-[(4-Aminophenyl)methylene]-5-iodo-3(2H)-benzofuranone from amyloid beta (1 to 42) (unknown origin) after 3 hrs by gamma counting method.

T1 sequence (P05067 whole entry): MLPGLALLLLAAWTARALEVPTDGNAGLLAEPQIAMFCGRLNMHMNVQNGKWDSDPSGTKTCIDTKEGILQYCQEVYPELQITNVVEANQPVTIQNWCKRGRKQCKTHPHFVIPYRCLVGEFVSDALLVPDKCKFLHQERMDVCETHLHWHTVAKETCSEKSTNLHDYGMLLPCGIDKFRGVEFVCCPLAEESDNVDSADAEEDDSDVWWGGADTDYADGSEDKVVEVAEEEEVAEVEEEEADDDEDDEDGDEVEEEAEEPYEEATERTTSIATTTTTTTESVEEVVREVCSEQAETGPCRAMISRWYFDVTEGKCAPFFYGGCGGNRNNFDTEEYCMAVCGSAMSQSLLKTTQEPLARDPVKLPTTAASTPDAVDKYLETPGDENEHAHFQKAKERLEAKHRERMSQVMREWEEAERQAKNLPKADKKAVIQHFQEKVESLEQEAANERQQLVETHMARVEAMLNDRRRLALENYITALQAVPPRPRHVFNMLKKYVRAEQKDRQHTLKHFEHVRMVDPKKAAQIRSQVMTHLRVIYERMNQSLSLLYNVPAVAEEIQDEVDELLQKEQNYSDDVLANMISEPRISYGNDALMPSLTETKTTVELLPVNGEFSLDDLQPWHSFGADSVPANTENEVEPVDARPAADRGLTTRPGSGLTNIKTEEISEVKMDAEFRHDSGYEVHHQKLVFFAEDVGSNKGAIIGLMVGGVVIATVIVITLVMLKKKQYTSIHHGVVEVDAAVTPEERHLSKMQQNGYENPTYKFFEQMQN

In the case of `O=C1c2c(O)cc(O)cc2OC1Cc1ccc(N2CCOCC2)cc1` (stereo not drawn), the results for the inhibition in data set [1] and in [5] were 20.9% and 38%, respectively. Also, the results for the inhibition at 10 µM in data set [2] and in [3] were 13.9% and 8.7%, respectively. The Activity in [4] came out at 3.56 equiv.

As to `CN(C)c1ccc(/C=C2\Oc3cc(O)cc(O)c3C2=O)cc1`, the IC50 in [6] worked out at 5940 nM; in data set [7], 233 nM. The Ratio IC50 in the data set listed under Homo sapiens is 0.039. Besides, the results for the inhibition in [1] and in data set [5] were 61.4% and 97.4%, respectively. In addition, the Activity in data set [4] came out at 2.9 equiv.

With `CN(C)c1ccc(CC2Oc3cc(O)cc(O)c3C2=O)cc1` (stereo not drawn), the inhibition in [1] was 40.5%; in data set [5] it was 42.7%. The inhibition at 10 µM in [2] came out at 23.5%; in data set [3], 27.2%. Also, the Activity in data set [4] was 3.07 equiv.

With `COc1cc(O)c2c(c1)O/C(=C\c1ccc(N3CCOCC3)cc1)C2=O`, in data set [6], the IC50 is 1500 nM. Besides, the Ratio IC50 in the data set filed under Homo sapiens was over 6.67. Also, the inhibition in data set [1] is 47.5%; in data set [5], 44.1%. For the same molecule, the inhibition at 10 µM in data set [2] stood at 18.4%. The Activity in data set [4] is on record as 1.66 equiv.

In the case of `O=C1/C(=C/c2ccc(N3CCOCC3)cc2)Oc2cc(O)cc(O)c21`, the IC50 stood at 340 nM in data set [6] and 1080 nM in data set [7]. Besides, in the data set filed under Homo sapiens, the Ratio IC50 is 3.18. For the same molecule, the inhibition in data set [1] is 50.1%; in data set [5], 80.7%. The Activity in [4] came out at 2.5 equiv.

Consider `COc1cc(O)c2c(c1)O/C(=C\c1ccc(N3CCCCC3)cc1)C2=O`, for which the Activity entry in data set [8] is reported as “Active”; in data set [10], “Active”; in data set [11], “Not Active”; in data set [4], 1 equiv; in [12] it was “Active”; in [13], 1.11 molar ratio. Moreover, the Papp at 18 h, 100 ug/ml in data set [9] was determined as 7.24 ×10⁻⁶ cm/s. The 50% inhibitory concentration (IC50) in data set [6] turned out to be 226 nM. The Ratio IC50 in the data set filed under Homo sapiens was over 44.2. In addition, the inhibition in [1] stood at 46%; in data set [5], 40.3%. Also, the inhibition at 10 µM in [2] was 18.3%.

In the case of `CCN(CC)c1ccc(/C=C2\Oc3cc(O)cc(O)c3C2=O)cc1`, the IC50 stood at 334 nM in data set [6] and 115 nM in [7]. Further, the Ratio IC50 in the data set listed under Homo sapiens was found to be 0.344. In addition, the inhibition came to 88.9% in data set [1] and 91.7% in [5]. For the same molecule, in data set [4], the Activity is 2.04 equiv.

As for `CN(C)c1ccccc1/C=C1\Oc2cc(O)cc(O)c2C1=O`, the inhibition stood at 90.1% in data set [1] and 98.2% in data set [5]. Besides, the inhibition at 10 µM worked out at 13.5% in data set [2] and 0.88% in data set [3]. Also, the Activity in [4] turned out to be 2.91 equiv.

Turning to `CN(C)c1ccc(/C=C2\Oc3ccc([125I])cc3C2=O)cc1`, the affinity in data set [14], expressed as Ki, was 6.82 nM.

In the case of `O=C1/C(=C/c2ccc(N3CCCCC3)cc2)Oc2cc(O)cc(O)c21`, the Activity entry is “Active” in data set [8]; “Active” in [10]; “Not Active” in data set [11]; 1.9 equiv in data set [4]; “Active” in data set [12]; 0.95 molar ratio in [13]. Further, in data set [9], the Papp at 18 h, 100 ug/ml came to 6.68 ×10⁻⁶ cm/s. The figures for the IC50 in data set [6] and in data set [7] were 393 nM and 271 nM, respectively. In the data set filed under Homo sapiens, the Ratio IC50 was 0.69. For the same molecule, the inhibition in data set [1] turned out to be 84%; in data set [5] it was 99.2%.

Take `CN(C)c1ccc(/C=C2\Oc3cc(N(C)C)cc(O)c3C2=O)cc1`: the results for the inhibition in [1] and in data set [5] were 71.6% and 22.3%, respectively. Besides, the inhibition at 10 µM in data set [2] was determined as 16.8%; in data set [3], 13.5%. Also, the Activity in data set [4] is recorded as 2.43 equiv.

With `CN1CCN(c2ccc(/C=C3\Oc4cc(O)cc(O)c4C3=O)cc2)CC1`, in data set [6], the concentration for half-maximal inhibition (IC50) was 10800 nM. Besides, the Ratio IC50 in the data set filed under Homo sapiens is over 0.926. In addition, the figures for the inhibition in data set [1] and in [5] were 52% and 77.7%, respectively. Besides, in [2], the inhibition at 10 µM was 15.8%. In addition, the Activity in [4] is 2.5 equiv.

`O=C1/C(=C/c2ccc(N3CCCC3)cc2)Oc2cc(O)cc(O)c21`: the 50% inhibitory concentration (IC50) stood at 391 nM in data set [6] and 457 nM in data set [7]. Also, the Ratio IC50 in the data set listed under Homo sapiens stood at 1.17. Besides, the results for the inhibition in data set [1] and in [5] were 84.8% and 99.8%, respectively. Besides, the Activity in data set [4] came to 1.56 equiv.

With `CCN(C)c1ccc(/C=C2\Oc3cc(O)cc(O)c3C2=O)cc1`, the IC50 in data set [6] was 808 nM; in [7], 27.9 nM. Also, the Ratio IC50 in the data set listed under Homo sapiens amounted to 0.035. Moreover, the inhibition in data set [1] stood at 86.6%; in [5], 95.3%. Moreover, the Activity in data set [4] was 1.97 equiv.

`COc1cc(O)c2c(c1)O/C(=C\c1ccc(N(C)C)cc1)C2=O`: the 50% inhibitory concentration (IC50) in data set [6] was found to be 703 nM. The Ratio IC50 in the data set filed under Homo sapiens is over 14.2. Besides, the inhibition in data set [1] was determined as 75.7%; in data set [5] it was 53.7%. In data set [2], the inhibition at 10 µM came out at 20.7%. In addition, the Activity in data set [4] is on record as 1.62 equiv.
